Among the data in ChEMBL document CHEMBL2424622, “Development of amino-pyrimidine inhibitors of c-Jun N-terminal kinase (JNK): kinase profiling guided optimization of a 1,2,3-benzotriazole lead” (Bioorg Med Chem Lett, 2013) are inhibition values, retold here.

Molecules are shown by their SMILES.

As usually defined, the inhibition is the change of the read-out against control, counted positive when it falls.

Assay [1] deals with T1, TGF-beta receptor type-1 (Homo sapiens) (UniProt P36897).
T1 sequence (whole entry): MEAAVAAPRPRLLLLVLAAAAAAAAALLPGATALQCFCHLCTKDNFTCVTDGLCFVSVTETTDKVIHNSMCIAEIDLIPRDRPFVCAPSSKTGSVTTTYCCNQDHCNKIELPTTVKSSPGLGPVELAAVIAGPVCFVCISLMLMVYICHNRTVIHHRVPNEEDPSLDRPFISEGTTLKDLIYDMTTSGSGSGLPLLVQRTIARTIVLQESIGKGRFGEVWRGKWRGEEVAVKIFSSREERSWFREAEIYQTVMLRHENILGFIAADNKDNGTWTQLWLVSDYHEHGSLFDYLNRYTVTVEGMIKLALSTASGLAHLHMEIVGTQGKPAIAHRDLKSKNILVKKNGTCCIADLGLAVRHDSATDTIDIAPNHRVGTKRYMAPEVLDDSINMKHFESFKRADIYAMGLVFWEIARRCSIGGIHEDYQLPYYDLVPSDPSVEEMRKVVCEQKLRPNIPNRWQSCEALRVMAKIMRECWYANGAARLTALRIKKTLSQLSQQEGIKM
The assay can be described thus: Competitive binding affinity to TGFBR1 (unknown origin) at 10 uM in presence of ATP relative to control.

Assay [2] concerns the target T2, Aurora kinase C (Homo sapiens) (UniProt Q9UQB9).
T2 sequence (whole entry): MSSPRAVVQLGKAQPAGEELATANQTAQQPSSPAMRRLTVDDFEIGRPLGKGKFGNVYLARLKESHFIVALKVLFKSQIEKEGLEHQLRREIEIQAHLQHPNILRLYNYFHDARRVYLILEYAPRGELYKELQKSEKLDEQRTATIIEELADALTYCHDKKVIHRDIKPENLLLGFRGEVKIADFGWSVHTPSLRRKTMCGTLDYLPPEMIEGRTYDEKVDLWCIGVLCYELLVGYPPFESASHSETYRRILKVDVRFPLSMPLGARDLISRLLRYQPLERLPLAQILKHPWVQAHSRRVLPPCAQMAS
The experiment in a line: Competitive binding affinity to AURKC (unknown origin) at 10 uM in presence of ATP relative to control.

In assay [3] the target is Mitogen-activated protein kinase kinase kinase 4 (Homo sapiens) (UniProt Q9Y6R4). The experiment in a line: Competitive binding affinity to MAP3K4 (unknown origin) at 10 uM in presence of ATP relative to control. The procedure, abridged: (§1)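 In vitro ATP-site competition binding assay, part of profiling against a diverse panel of 128 kinases. Each compound was tested at a single concentration of 10 µM. Kinome selectivity was summarized as S15 selectivity scores.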
Chain of Mitogen-activated protein kinase kinase kinase 4 (Homo sapiens) (Q9Y6R4 whole entry): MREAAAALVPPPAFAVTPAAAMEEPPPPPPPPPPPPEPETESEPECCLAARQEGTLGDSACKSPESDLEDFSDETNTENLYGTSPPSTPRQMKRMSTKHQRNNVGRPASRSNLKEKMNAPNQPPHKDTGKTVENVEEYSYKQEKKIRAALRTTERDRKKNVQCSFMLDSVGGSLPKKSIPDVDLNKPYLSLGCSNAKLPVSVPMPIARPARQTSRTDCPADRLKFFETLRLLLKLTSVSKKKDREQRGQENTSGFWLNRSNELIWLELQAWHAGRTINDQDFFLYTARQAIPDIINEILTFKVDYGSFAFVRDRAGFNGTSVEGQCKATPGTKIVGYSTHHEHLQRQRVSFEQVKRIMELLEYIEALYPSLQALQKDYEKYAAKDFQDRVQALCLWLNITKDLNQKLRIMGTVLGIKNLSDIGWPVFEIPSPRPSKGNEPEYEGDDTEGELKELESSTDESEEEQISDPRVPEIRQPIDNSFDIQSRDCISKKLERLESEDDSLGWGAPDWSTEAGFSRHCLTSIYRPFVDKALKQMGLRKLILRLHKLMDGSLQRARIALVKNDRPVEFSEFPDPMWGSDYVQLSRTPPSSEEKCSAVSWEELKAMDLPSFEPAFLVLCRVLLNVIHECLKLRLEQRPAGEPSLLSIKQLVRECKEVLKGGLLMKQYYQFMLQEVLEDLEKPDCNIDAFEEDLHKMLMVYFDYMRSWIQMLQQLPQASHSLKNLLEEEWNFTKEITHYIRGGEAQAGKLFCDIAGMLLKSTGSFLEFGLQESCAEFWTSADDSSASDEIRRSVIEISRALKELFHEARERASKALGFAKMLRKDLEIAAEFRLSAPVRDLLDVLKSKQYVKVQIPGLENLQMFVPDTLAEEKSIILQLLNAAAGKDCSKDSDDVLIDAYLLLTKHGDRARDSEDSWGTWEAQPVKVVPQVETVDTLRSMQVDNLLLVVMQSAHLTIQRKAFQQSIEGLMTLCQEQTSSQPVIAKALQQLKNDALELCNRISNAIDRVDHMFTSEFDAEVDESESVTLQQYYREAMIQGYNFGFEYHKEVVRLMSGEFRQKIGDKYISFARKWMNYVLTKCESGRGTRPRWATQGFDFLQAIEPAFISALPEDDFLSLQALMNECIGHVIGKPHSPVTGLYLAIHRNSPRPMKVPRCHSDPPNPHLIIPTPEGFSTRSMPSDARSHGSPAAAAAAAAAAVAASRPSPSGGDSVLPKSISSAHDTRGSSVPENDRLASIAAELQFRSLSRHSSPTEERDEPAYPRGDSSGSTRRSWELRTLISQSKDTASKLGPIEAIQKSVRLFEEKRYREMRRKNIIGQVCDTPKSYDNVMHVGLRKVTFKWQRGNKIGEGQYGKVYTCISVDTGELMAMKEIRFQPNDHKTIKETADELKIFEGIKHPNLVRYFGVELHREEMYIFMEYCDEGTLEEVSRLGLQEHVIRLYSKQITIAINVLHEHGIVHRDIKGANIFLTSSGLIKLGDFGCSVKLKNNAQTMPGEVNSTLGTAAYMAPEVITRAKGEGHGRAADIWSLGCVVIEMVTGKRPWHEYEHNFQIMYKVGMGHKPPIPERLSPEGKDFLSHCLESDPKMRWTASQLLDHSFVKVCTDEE

Assay [4] has as its target Cyclin-dependent kinase 18 (Homo sapiens) (UniProt Q07002). The assay can be described thus: Competitive binding affinity to PCTK3 (unknown origin) at 10 uM in presence of ATP relative to control.
The target of assay [5] is Tyrosine-protein kinase Srms (Homo sapiens) (UniProt Q9H3Y6). The experiment in a line: Competitive binding affinity to SRMS (unknown origin) at 10 uM in presence of ATP relative to control.
In assay [6] the target is Cyclin-dependent kinase 9 (Homo sapiens) (UniProt P50750). The experiment in a line: Competitive binding affinity to CDK9 (unknown origin) at 10 uM in presence of ATP relative to control.
For assay [7], the target named is TRAF2 and NCK-interacting protein kinase (Homo sapiens) (UniProt Q9UKE5). The experiment in a line: Competitive binding affinity to TNIK (unknown origin) at 10 uM in presence of ATP relative to control. The essentials:
(§2)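 In vitro ATP-site competition binding assay across a diverse panel of 128 kinases, with compound tested at a single concentration. Kinase selectivity scores (S15) were calculated from the panel profiles.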

Assay [8] concerns the target Cyclin-dependent kinase 17 (Homo sapiens) (UniProt Q00537). The experiment in a line: Competitive binding affinity to PCTK2 (unknown origin) at 10 uM in presence of ATP relative to control.
Another assay is filed under the species Homo sapiens. The assay can be described thus: Competitive binding affinity to EGFR L747 to E749 deletion mutant, A750P mutant (unknown origin) at 10 uM in presence of ATP relative to control.
For assay [9], the target named is Maternal embryonic leucine zipper kinase (Homo sapiens) (UniProt Q14680). The assay can be described thus: Competitive binding affinity to MELK (unknown origin) at 10 uM in presence of ATP relative to control.
The target of assay [10] is Cyclin-dependent kinase 16 (Homo sapiens) (UniProt Q00536). The assay can be described thus: Competitive binding affinity to PCTK1 (unknown origin) at 10 uM in presence of ATP relative to control. The essentials:
as §2

Assay [11] has as its target Tyrosine-protein kinase receptor Tie-1 (Homo sapiens) (UniProt P35590). The assay can be described thus: Competitive binding affinity to TIE1 (unknown origin) at 10 uM in presence of ATP relative to control.
Assay [12] relates to Epidermal growth factor receptor (Homo sapiens), P00533 [L861Q]. The experiment in a line: Competitive binding affinity to EGFR L861Q mutant (unknown origin) at 10 uM in presence of ATP relative to control. The procedure, abridged: as §1
The target in assay [13] is Tyrosine-protein kinase FRK (Homo sapiens) (UniProt P42685). The experiment in a line: Competitive binding affinity to FRK (unknown origin) at 10 uM in presence of ATP relative to control. The procedure, abridged:
as §1

Assay [14] addresses Casein kinase II subunit alpha (Homo sapiens) (UniProt P68400). The experiment in a line: Competitive binding affinity to CSNK2A1 (unknown origin) at 10 uM in presence of ATP relative to control.
Assay [15] addresses Dual specificity protein kinase CLK3 (Homo sapiens) (UniProt P49761). The assay can be described thus: Competitive binding affinity to CLK3 (unknown origin) at 10 uM in presence of ATP relative to control.
The target of assay [16] is Ribosomal protein S6 kinase alpha-5 (Homo sapiens) (UniProt O75582). The experiment in a line: Competitive binding affinity to RPS6KA5 kinase domain 2 (unknown origin) at 10 uM in presence of ATP relative to control.
Assay [17] has as its target High affinity nerve growth factor receptor (Homo sapiens) (UniProt P04629). The assay can be described thus: Competitive binding affinity to TRKA (unknown origin) at 10 uM in presence of ATP relative to control. The procedure, abridged: as §2
In another assay the target is LIM domain kinase 1 (Homo sapiens, UniProt P53667). The assay can be described thus: Competitive binding affinity to LIMK1 (unknown origin) at 10 uM in presence of ATP relative to control. The essentials: as §1
The target of assay [18] is Citron Rho-interacting kinase (Homo sapiens, UniProt O14578). The experiment in a line: Competitive binding affinity to CIT (unknown origin) at 10 uM in presence of ATP relative to control.
For assay [19], the target named is Mitogen-activated protein kinase 9 (Homo sapiens, UniProt P45984). The experiment in a line: Competitive binding affinity to JNK2 (unknown origin) at 10 uM in presence of ATP relative to control. The essentials: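 In vitro ATP-site competition binding assay across a diverse panel of 128 kinases, with each compound tested at a single concentration. Kinase binding is expressed relative to control.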

The target of assay [20] is RAC-alpha serine/threonine-protein kinase (Homo sapiens) (UniProt P31749). The experiment in a line: Competitive binding affinity to AKT1 (unknown origin) at 10 uM in presence of ATP relative to control.
Assay [21] has as its target Calcium/calmodulin-dependent protein kinase type II subunit alpha (Homo sapiens) (UniProt Q9UQM7). The assay can be described thus: Competitive binding affinity to CAMK2A (unknown origin) at 10 uM in presence of ATP relative to control.

Chain of High affinity nerve growth factor receptor (Homo sapiens) (P04629 33-796 limits assumed): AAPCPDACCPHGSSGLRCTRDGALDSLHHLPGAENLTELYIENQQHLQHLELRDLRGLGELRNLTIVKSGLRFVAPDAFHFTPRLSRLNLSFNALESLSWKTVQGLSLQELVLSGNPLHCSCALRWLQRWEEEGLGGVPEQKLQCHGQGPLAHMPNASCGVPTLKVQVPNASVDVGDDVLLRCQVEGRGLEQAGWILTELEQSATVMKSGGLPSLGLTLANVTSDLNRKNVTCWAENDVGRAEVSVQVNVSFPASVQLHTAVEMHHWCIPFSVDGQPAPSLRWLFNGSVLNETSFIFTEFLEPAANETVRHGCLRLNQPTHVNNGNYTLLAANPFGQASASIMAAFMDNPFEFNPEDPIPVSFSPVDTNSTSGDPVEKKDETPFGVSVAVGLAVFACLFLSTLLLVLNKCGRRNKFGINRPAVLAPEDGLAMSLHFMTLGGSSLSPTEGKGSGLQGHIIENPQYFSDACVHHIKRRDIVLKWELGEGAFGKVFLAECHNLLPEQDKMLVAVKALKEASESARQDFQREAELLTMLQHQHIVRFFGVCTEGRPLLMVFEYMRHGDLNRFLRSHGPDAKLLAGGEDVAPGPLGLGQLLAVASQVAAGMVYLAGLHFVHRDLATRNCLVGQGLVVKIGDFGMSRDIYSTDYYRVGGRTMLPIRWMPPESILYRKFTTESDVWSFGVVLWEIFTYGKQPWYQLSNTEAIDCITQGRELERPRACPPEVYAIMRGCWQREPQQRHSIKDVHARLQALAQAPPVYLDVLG
Chain of Casein kinase II subunit alpha (Homo sapiens) (P68400 whole entry, looked up): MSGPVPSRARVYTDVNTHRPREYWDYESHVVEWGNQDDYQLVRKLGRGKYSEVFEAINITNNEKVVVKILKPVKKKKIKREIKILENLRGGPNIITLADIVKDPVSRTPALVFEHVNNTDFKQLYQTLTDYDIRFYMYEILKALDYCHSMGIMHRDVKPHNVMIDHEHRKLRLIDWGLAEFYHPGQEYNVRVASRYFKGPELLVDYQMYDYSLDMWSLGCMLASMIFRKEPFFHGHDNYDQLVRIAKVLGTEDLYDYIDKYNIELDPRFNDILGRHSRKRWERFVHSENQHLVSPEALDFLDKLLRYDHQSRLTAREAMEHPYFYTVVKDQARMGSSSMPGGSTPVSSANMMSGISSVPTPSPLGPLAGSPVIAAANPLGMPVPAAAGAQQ
Chain of Cyclin-dependent kinase 18 (Homo sapiens) (Q07002 whole entry): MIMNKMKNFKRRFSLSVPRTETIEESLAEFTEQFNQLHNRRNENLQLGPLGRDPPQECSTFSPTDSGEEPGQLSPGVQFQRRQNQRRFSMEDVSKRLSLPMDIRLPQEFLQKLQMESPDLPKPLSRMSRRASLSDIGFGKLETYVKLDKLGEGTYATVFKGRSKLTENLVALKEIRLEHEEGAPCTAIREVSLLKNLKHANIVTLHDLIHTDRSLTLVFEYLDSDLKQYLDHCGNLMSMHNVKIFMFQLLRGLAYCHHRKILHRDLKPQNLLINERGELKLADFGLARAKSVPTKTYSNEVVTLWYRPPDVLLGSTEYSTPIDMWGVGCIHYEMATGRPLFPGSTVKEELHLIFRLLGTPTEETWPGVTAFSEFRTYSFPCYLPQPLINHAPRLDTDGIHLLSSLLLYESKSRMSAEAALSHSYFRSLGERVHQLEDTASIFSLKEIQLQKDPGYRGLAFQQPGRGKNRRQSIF
Chain of Tyrosine-protein kinase receptor Tie-1 (Homo sapiens) (P35590 whole entry): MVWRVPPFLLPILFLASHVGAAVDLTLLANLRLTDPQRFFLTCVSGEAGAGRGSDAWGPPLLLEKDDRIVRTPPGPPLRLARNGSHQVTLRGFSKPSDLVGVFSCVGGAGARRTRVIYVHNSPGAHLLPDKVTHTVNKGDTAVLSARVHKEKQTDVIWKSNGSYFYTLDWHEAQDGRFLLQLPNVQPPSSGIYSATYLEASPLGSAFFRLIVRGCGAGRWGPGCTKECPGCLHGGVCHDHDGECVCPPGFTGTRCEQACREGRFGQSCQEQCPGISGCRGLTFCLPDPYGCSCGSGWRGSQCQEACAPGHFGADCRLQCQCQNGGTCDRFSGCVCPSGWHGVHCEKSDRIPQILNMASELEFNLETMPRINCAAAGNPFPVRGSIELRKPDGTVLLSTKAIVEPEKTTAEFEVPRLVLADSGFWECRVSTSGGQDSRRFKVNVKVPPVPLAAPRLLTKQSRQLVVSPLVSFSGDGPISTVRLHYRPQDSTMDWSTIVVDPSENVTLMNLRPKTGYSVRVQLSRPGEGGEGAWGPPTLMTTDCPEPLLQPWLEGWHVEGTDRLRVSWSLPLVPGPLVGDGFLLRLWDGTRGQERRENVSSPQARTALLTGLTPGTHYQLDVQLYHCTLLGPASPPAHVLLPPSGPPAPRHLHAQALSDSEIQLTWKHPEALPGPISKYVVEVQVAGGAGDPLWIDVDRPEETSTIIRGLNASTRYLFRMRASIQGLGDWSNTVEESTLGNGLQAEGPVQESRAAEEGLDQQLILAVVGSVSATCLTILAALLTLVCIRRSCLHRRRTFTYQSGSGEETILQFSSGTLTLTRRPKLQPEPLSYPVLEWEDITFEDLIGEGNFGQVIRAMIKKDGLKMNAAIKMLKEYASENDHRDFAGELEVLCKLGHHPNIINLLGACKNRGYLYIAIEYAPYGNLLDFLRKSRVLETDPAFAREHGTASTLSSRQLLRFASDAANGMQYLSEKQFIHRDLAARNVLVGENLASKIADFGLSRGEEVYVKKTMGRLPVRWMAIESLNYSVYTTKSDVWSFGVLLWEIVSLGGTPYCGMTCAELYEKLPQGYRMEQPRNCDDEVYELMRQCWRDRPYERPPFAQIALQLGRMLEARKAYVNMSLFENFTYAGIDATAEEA
Chain of Calcium/calmodulin-dependent protein kinase type II subunit alpha (Homo sapiens) (Q9UQM7 whole entry): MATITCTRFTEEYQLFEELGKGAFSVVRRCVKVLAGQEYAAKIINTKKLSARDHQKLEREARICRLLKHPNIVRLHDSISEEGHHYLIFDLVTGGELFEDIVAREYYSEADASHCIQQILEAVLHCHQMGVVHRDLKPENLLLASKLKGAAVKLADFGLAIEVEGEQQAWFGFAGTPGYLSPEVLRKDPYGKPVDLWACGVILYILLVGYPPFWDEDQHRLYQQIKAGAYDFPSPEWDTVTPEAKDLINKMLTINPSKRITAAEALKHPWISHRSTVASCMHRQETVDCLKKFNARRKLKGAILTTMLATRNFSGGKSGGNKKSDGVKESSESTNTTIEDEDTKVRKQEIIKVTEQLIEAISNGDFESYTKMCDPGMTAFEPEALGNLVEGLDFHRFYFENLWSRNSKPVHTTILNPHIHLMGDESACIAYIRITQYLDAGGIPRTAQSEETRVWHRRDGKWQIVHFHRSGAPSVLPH

As to `O[C@H]1CC[C@H](Nc2nccc(-n3ccc4ccccc43)n2)CC1`, the inhibition is below 50% in assay [1]; below 50% in [2]; below 50% in assay [3]; below 50% in assay [4]; below 50% in assay [5]; 85% in assay [6]. For the same compound, the inhibition in assay [7] is below 50%; in assay [8] it was 73%; in the assay filed under Homo sapiens, below 50%; in [9], below 50%; in assay [10] it was 99%; in assay [11] it was below 50%. Besides, the inhibition in [12], in assay [13], in assay [14], in assay [15], in [16] and in [17] was below 50% in each case. Also, the inhibition at LIM domain kinase 1 was 77%; in assay [18] it was 79%; in assay [19], 99%; in assay [20] it was below 50%; in [21], 89%.

Regarding `O[C@H]1CC[C@H](Nc2nccc(-n3nnc4ccccc43)n2)CC1`, the inhibition in [1] was below 50%; in assay [2], below 50%; in assay [3] it was below 50%; in assay [4], below 50%; in [5], below 50%; in assay [6], 96%. Besides, the inhibition in [7] was below 50%; in [8] it was 88%; in the assay listed under Homo sapiens, below 50%; in assay [9], 94%; in [10], 100%; in [11] it was below 50%. Besides, the inhibition in assay [12] was below 50%; in assay [13] it was below 50%; in assay [14], 80%; in assay [15], 82%; in [16], 85%; in [17], below 50%. For the same compound, the inhibition on LIM domain kinase 1 was 87%; in assay [18], 98%; in [19], 99%; in assay [20], below 50%; in assay [21], 88%.

Take `CS(=O)(=O)CCCOc1cccc2c1ccn2-c1ccnc(N[C@H]2CC[C@H](C(=O)N3CCC(O)CC3)CC2)n1`: the inhibition (on LIM domain kinase 1; in assay [18]; in assay [19]) was above 85% each time.

With `O=C([C@H]1CC[C@H](Nc2nccc(-n3nnc4ccccc43)n2)CC1)N1CCOCC1`, the inhibition in [2] was below 50%; in assay [3] it was below 50%; in [7] it was below 50%; in [10], 91%; in assay [13] it was below 50%; in assay [14], 71%. Further, the inhibition in assay [15] is below 50%; in [17], below 50%; on LIM domain kinase 1 it was 78%; in assay [19], 98%; in [20], below 50%; in assay [21], below 50%.

With `O[C@H]1CC[C@H](Nc2nccc(-n3ncc4ccccc43)n2)CC1`, the inhibition in assay [1] was below 50%; in [2] it was below 50%; in assay [3], below 50%; in assay [4] it was below 50%; in assay [5], below 50%; in assay [6], 82%. Besides, the inhibition in assay [7] is 79%; in assay [8], 78%; in the assay listed under Homo sapiens, below 50%; in [9], 74%; in [10], 99%; in [11] it was below 50%. The inhibition in [12] was below 50%; in assay [13] it was below 50%; in assay [14], 87%; in assay [15] it was below 50%; in assay [16], 66%; in assay [17], below 50%. The inhibition was 88% at LIM domain kinase 1; 75% in assay [18]; 99% in assay [19]; below 50% in assay [20]; 94% in [21].

For `O[C@H]1CC[C@H](Nc2nccc(-c3n[nH]c4ccccc34)n2)CC1`, the inhibition in assay [1] is below 50%; in [2], 96%; in [3] it was 100%; in [7], 99%; in the assay listed under Homo sapiens, below 50%; in [9], 94%. In addition, the inhibition in assay [10] is 100%; in [12], below 50%; in [13], below 50%; in [14], 98%; in [15] it was 94%; in assay [17], 99%. Further, the inhibition on LIM domain kinase 1 was 96%; in assay [19], 93%; in assay [20], below 50%; in assay [21], 94%.

Turning to `N[C@H]1CC[C@H](Nc2nccc(-n3nnc4ccccc43)n2)CC1`, the inhibition in [2] was 97%; in assay [3], 84%; in assay [7], 92%; in [10], 100%; in [13], below 50%; in [14] it was 99%. Besides, the inhibition was 94% in assay [15]; below 50% in assay [17]; below 50% on LIM domain kinase 1; 100% in assay [19]; below 50% in [20]; 84% in assay [21].
